Experimental findings from ChEMBL document CHEMBL4837210 (Eur J Med Chem, 2021) are described below.

Broadly, the MIC is the lowest concentration that inhibits growth of the organism.

The structures appear in SMILES notation.

Holding throughout (format): functional
In test [1] the test system is Streptococcus pyogenes. The experiment in a line: Antibacterial activity against erythromycin-resistant Streptococcus pyogenes 2 assessed as bacterial growth inhibition incubated for 24 hrs by CLSI protocol based broth microdilution method.
The subject of test [2] is Streptococcus pyogenes. Description: Antibacterial activity against erythromycin-susceptible Streptococcus pyogenes clinical isolate 1 assessed as bacterial growth inhibition incubated for 24 hrs by CLSI protocol based broth microdilution method. In general terms: Dilution methods test growth across graded concentrations, often in twofold steps.
For test [3], the system named is Staphylococcus aureus. Description: Antibacterial activity against Staphylococcus aureus assessed as inhibition of bacterial growth measured by broth microdilution method. The conditions noted are these: time 24 hrs. The method, boiled down:
(§1)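 Broth microdilution in Mueller Hinton broth. A 0.5 McFarland suspension was diluted tenfold, giving an inoculum of 1.5 × 10⁷ cfu/mL. This was added to 2-fold serial compound dilutions from […]. Plates were incubated aerobically at 37 °C for 24 h. MIC was the lowest concentration with no visible turbidity.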

The next test relates to Bacillus pumilus. Description: Antibacterial activity against penicillin-susceptible Bacillus pumilus CMCC 63202 assessed as bacterial growth inhibition by broth dilution method. Conditions: time 24 hrs. The method, boiled down: as §1
Test [4] deals with Staphylococcus aureus. Description: Antibacterial activity against erythromycin-susceptible Staphylococcus aureus ATCC 25923 assessed as bacterial growth inhibition incubated for 24 hrs by CLSI protocol based broth microdilution method.
For a further test, the system named is Pseudomonas aeruginosa. Description: Antibacterial activity against penicillin-susceptible Pseudomonas aeruginosa ATCC27853 assessed as bacterial growth inhibition incubated for 24 hrs by CLSI protocol based broth microdilution method.
The test system of test [5] is Staphylococcus epidermidis. The experiment in a line: Antibacterial activity against penicillin-resistant Staphylococcus epidermidis assessed as inhibition of bacterial growth measured by broth microdilution method. The conditions noted are these: time 24 hrs.
The subject of another test is Escherichia coli. The experiment in a line: Antibacterial activity against penicillin-susceptible Escherichia coli ATCC 25922 assessed as inhibition of bacterial growth measured by broth microdilution method. Conditions: time 24 hrs. The method, boiled down: as §1
A further test concerns Bacillus subtilis. The experiment in a line: Antibacterial activity against penicillin-susceptible Bacillus subtilis ATCC 9372 assessed as bacterial growth inhibition incubated for 24 hrs by CLSI protocol based broth microdilution method.
The test system of test [6] is Staphylococcus aureus. Description: Antibacterial activity against methicillin-resistant Staphylococcus aureus ATCC 43300 assessed as inhibition of bacterial growth by broth microdilution method. Conditions: time 24 hrs. In short, it runs like this: (§2)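 Broth microdilution MIC. A 0.5 McFarland suspension was diluted 10-fold and added at 1.5 × 10⁷ cfu/mL to 2-fold dilutions (0.125–64) in Mueller Hinton broth. Incubated aerobically 24 h at 37 °C. MIC was the lowest concentration with no visible turbidity.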

In test [7] the test system is Staphylococcus aureus. Description: Antibacterial activity against penicillin-resistant Staphylococcus aureus assessed as inhibition of bacterial growth measured by broth microdilution method. The conditions noted are these: time 24 hrs. In short, it runs like this:
as §2

With `CCCCCCCNc1c2ccccc2[n+](C)c2ccccc12.[Cl-]`, the MIC with Streptococcus pyogenes [1] was 32 µg/mL; with Streptococcus pyogenes [2], 16 µg/mL; with Staphylococcus aureus [3] it was 16 µg/mL; in the test with Bacillus pumilus it was 32 µg/mL; with Staphylococcus aureus [4] it was 16 µg/mL; with Pseudomonas aeruginosa, more than 64 µg/mL. In addition, the minimum inhibitory concentration (MIC) was 32 µg/mL in [5]; more than 64 µg/mL in the test on Escherichia coli; 32 µg/mL in the test with Bacillus subtilis; 32 µg/mL with Staphylococcus aureus [6]; 16 µg/mL in the test with Staphylococcus aureus [7].
For `C[n+]1c2ccccc2c(Nc2ccccc2)c2ccccc21.[Cl-]`, the minimum inhibitory concentration (MIC) with Streptococcus pyogenes [1], in the test with Streptococcus pyogenes [2], in the test with Staphylococcus aureus [3], in the test on Bacillus pumilus, with Staphylococcus aureus [4] and in the test on Pseudomonas aeruginosa was more than 64 µg/mL each time. For the same compound, the minimum inhibitory concentration (MIC) (in test [5]; in the test on Escherichia coli; in the test on Bacillus subtilis; with Staphylococcus aureus [6]) was more than 64 µg/mL throughout.
With `C[n+]1c2ccccc2c(NC2CC2)c2ccccc21.[Cl-]`, the minimal inhibitory concentration (MIC) was 64 µg/mL in the test with Streptococcus pyogenes [1]; more than 64 µg/mL with Streptococcus pyogenes [2]; more than 64 µg/mL in the test on Staphylococcus aureus [3]; more than 64 µg/mL with Bacillus pumilus; more than 64 µg/mL in the test with Staphylococcus aureus [4]; more than 64 µg/mL with Pseudomonas aeruginosa. Also, the minimum inhibitory concentration (MIC) (in test [5]; in the test on Escherichia coli; with Bacillus subtilis; in the test on Staphylococcus aureus [6]) was more than 64 µg/mL each time.
Turning to `C[n+]1c2ccccc2c(Nc2ccccc2-c2ccccc2)c2ccccc21.[Cl-]`, the MIC with Streptococcus pyogenes [1], with Streptococcus pyogenes [2], in the test with Staphylococcus aureus [3], with Bacillus pumilus, with Staphylococcus aureus [4] and in the test with Pseudomonas aeruginosa was more than 64 µg/mL throughout. The minimum inhibitory concentration (MIC) (in [5]; in the test on Escherichia coli; with Bacillus subtilis; in the test with Staphylococcus aureus [6]) was more than 64 µg/mL throughout.
Turning to `C[n+]1c2ccccc2c(Nc2nccs2)c2ccccc21.[Cl-]`, the minimal inhibitory concentration (MIC) with Streptococcus pyogenes [1], in the test on Streptococcus pyogenes [2], in the test on Staphylococcus aureus [3], in the test with Bacillus pumilus, in the test with Staphylococcus aureus [4] and with Pseudomonas aeruginosa was more than 64 µg/mL in each case. In addition, the minimal inhibitory concentration (MIC) (in [5]; in the test with Escherichia coli; with Bacillus subtilis; in the test with Staphylococcus aureus [6]) was more than 64 µg/mL in each case.
Consider `C[n+]1c2ccccc2c(NC2CCCCC2)c2ccccc21.[Cl-]`, for which the MIC in the test on Streptococcus pyogenes [1] was 64 µg/mL; in the test on Streptococcus pyogenes [2], more than 64 µg/mL; in the test with Staphylococcus aureus [3] it was more than 64 µg/mL; in the test on Bacillus pumilus, more than 64 µg/mL; in the test on Staphylococcus aureus [4] it was more than 64 µg/mL; in the test on Pseudomonas aeruginosa, more than 64 µg/mL. Moreover, the MIC in [5] is more than 64 µg/mL; in the test on Escherichia coli, more than 64 µg/mL; in the test with Bacillus subtilis, 32 µg/mL; in the test with Staphylococcus aureus [6], more than 64 µg/mL.
Take `CC(C)Nc1c2ccccc2[n+](C)c2ccccc12.[Cl-]`: the MIC with Streptococcus pyogenes [1], with Streptococcus pyogenes [2], in the test on Staphylococcus aureus [3], with Bacillus pumilus, in the test with Staphylococcus aureus [4] and in the test with Pseudomonas aeruginosa was more than 64 µg/mL each time. Further, the minimal inhibitory concentration (MIC) (in test [5]; with Escherichia coli; with Bacillus subtilis; with Staphylococcus aureus [6]) was more than 64 µg/mL each time.
For `COc1ccc(Nc2c3ccccc3[n+](C)c3ccccc23)c(OC)c1.[Cl-]`, the MIC in the test with Streptococcus pyogenes [1], in the test with Streptococcus pyogenes [2], in the test on Staphylococcus aureus [3], with Bacillus pumilus, in the test on Staphylococcus aureus [4] and with Pseudomonas aeruginosa was more than 64 µg/mL throughout. For the same compound, the minimal inhibitory concentration (MIC) (in test [5]; in the test with Escherichia coli; in the test with Bacillus subtilis; with Staphylococcus aureus [6]) was more than 64 µg/mL throughout.
Turning to `C[n+]1c2ccccc2c(Nc2ncccn2)c2ccccc21.[Cl-]`, the MIC in the test on Streptococcus pyogenes [1], in the test on Streptococcus pyogenes [2], in the test with Staphylococcus aureus [3], in the test on Bacillus pumilus, in the test on Staphylococcus aureus [4] and in the test with Pseudomonas aeruginosa was more than 64 µg/mL each time. In addition, the minimal inhibitory concentration (MIC) (in [5]; in the test on Escherichia coli; in the test on Bacillus subtilis; with Staphylococcus aureus [6]) was more than 64 µg/mL in each case.
For the compound `CCCNc1c2ccccc2[n+](C)c2ccccc12.[Cl-]`, the MIC is 64 µg/mL with Streptococcus pyogenes [1]; 32 µg/mL with Streptococcus pyogenes [2]; more than 64 µg/mL in the test with Staphylococcus aureus [3]; more than 64 µg/mL in the test with Bacillus pumilus; more than 64 µg/mL with Staphylococcus aureus [4]; more than 64 µg/mL in the test on Pseudomonas aeruginosa. Also, the minimum inhibitory concentration (MIC) in test [5] was 64 µg/mL; in the test on Escherichia coli, more than 64 µg/mL; with Bacillus subtilis, more than 64 µg/mL; in the test with Staphylococcus aureus [6], more than 64 µg/mL.
As to `O=C(O)c1cn(C2CC2)c2cc(N3CCNCC3)c(F)cc2c1=O` [CIPROFLOXACIN], the MIC (in test [5]; in the test on Staphylococcus aureus [7]) was more than 64 µg/mL throughout.
Take `CCc1ccccc1Nc1c2ccccc2[n+](C)c2ccccc12.[Cl-]`: the minimum inhibitory concentration (MIC) in the test on Streptococcus pyogenes [1], with Streptococcus pyogenes [2], in the test with Staphylococcus aureus [3], in the test with Bacillus pumilus, with Staphylococcus aureus [4] and in the test on Pseudomonas aeruginosa was more than 64 µg/mL each time. For the same compound, the minimal inhibitory concentration (MIC) (in test [5]; with Escherichia coli; in the test on Bacillus subtilis; in the test with Staphylococcus aureus [6]) was more than 64 µg/mL each time.
As to `Cc1ccc(Nc2c3ccccc3[n+](C)c3ccccc23)c(C)c1.[Cl-]`, the minimal inhibitory concentration (MIC) in the test with Streptococcus pyogenes [1], in the test with Streptococcus pyogenes [2], with Staphylococcus aureus [3], with Bacillus pumilus, with Staphylococcus aureus [4] and in the test on Pseudomonas aeruginosa was more than 64 µg/mL in each case. Further, the MIC (in test [5]; with Escherichia coli; with Bacillus subtilis; in the test with Staphylococcus aureus [6]) was more than 64 µg/mL throughout.
For the compound `CCNc1c2ccccc2[n+](C)c2ccccc12.[Cl-]`, the minimal inhibitory concentration (MIC) is 64 µg/mL in the test on Streptococcus pyogenes [1]; 64 µg/mL with Streptococcus pyogenes [2]; more than 64 µg/mL with Staphylococcus aureus [3]; more than 64 µg/mL in the test on Bacillus pumilus; more than 64 µg/mL in the test with Staphylococcus aureus [4]; more than 64 µg/mL in the test on Pseudomonas aeruginosa. Further, the MIC in test [5] was more than 64 µg/mL; in the test on Escherichia coli, more than 64 µg/mL; with Bacillus subtilis, 64 µg/mL; with Staphylococcus aureus [6] it was more than 64 µg/mL.
As for `C[n+]1c2ccccc2c(Nc2ccccc2C(F)(F)F)c2ccccc21.[Cl-]`, the MIC in the test with Streptococcus pyogenes [1], in the test with Streptococcus pyogenes [2], with Staphylococcus aureus [3], with Bacillus pumilus, in the test with Staphylococcus aureus [4] and in the test on Pseudomonas aeruginosa was more than 64 µg/mL each time. Moreover, the minimal inhibitory concentration (MIC) (in test [5]; with Escherichia coli; in the test with Bacillus subtilis; with Staphylococcus aureus [6]) was more than 64 µg/mL in each case.
Turning to `C[n+]1c2ccccc2c(Nc2ccc(F)cc2F)c2ccccc21.[Cl-]`, the minimal inhibitory concentration (MIC) in the test with Streptococcus pyogenes [1], in the test with Streptococcus pyogenes [2], in the test with Staphylococcus aureus [3], with Bacillus pumilus, in the test on Staphylococcus aureus [4] and in the test on Pseudomonas aeruginosa was more than 64 µg/mL in each case. Also, the MIC (in test [5]; in the test on Escherichia coli; in the test with Bacillus subtilis; in the test with Staphylococcus aureus [6]) was more than 64 µg/mL in each case.
Consider `C[n+]1c2ccccc2c(-c2ccc(C=O)cc2)c2ccccc21.[I-]`, for which the MIC is more than 64 µg/mL with Streptococcus pyogenes [1]; 64 µg/mL in the test with Streptococcus pyogenes [2]; more than 64 µg/mL in the test on Staphylococcus aureus [3]; more than 64 µg/mL in the test on Bacillus pumilus; 64 µg/mL in the test with Staphylococcus aureus [4]; more than 64 µg/mL in the test with Pseudomonas aeruginosa. Also, the MIC (in test [5]; in the test on Escherichia coli; in the test with Bacillus subtilis; in the test on Staphylococcus aureus [6]) was more than 64 µg/mL in each case.
With `C[n+]1c2ccccc2c(Nc2ccccn2)c2ccccc21.[Cl-]`, the MIC with Streptococcus pyogenes [1], with Streptococcus pyogenes [2], with Staphylococcus aureus [3], in the test with Bacillus pumilus, in the test on Staphylococcus aureus [4] and in the test on Pseudomonas aeruginosa was more than 64 µg/mL each time. In addition, the MIC is more than 64 µg/mL in test [5], more than 64 µg/mL in the test on Escherichia coli, 64 µg/mL with Bacillus subtilis and more than 64 µg/mL in the test with Staphylococcus aureus [6].
With `C[n+]1c2ccccc2c(Nc2ccc(Cl)cc2Cl)c2ccccc21.[Cl-]`, the MIC in the test with Streptococcus pyogenes [1], in the test with Streptococcus pyogenes [2], with Staphylococcus aureus [3], in the test on Bacillus pumilus, with Staphylococcus aureus [4] and in the test on Pseudomonas aeruginosa was more than 64 µg/mL throughout. Besides, the minimal inhibitory concentration (MIC) (in test [5]; with Escherichia coli; in the test on Bacillus subtilis; in the test with Staphylococcus aureus [6]) was more than 64 µg/mL throughout.
Take `COc1ccccc1Nc1c2ccccc2[n+](C)c2ccccc12.[Cl-]`: the minimum inhibitory concentration (MIC) in the test on Streptococcus pyogenes [1], with Streptococcus pyogenes [2], with Staphylococcus aureus [3], with Bacillus pumilus, in the test on Staphylococcus aureus [4] and with Pseudomonas aeruginosa was more than 64 µg/mL in each case. Further, the minimal inhibitory concentration (MIC) (in test [5]; in the test with Escherichia coli; in the test on Bacillus subtilis; in the test with Staphylococcus aureus [6]) was more than 64 µg/mL in each case.
